From PubChem BioAssay
IDH1 mut inh: inhibitors of IDH1 R132H reductase, primary screen, biochemical, plate reader, single point. inhibition, % at 10 µM. Isocitrate dehydrogenase [NADP] cytoplasmic (Homo sapiens), O75874. hit rate 0.18% among 70,000. diaphorase/resazurin fluorescence, 60 min; in the data active = inhibition above about 34%; inconclusive = no clear call, values can overlap the other calls; inactive = below about 11%;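 also: 0% = DMSO and 100% = no enzyme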
Target sequence (O75874 whole entry R132H): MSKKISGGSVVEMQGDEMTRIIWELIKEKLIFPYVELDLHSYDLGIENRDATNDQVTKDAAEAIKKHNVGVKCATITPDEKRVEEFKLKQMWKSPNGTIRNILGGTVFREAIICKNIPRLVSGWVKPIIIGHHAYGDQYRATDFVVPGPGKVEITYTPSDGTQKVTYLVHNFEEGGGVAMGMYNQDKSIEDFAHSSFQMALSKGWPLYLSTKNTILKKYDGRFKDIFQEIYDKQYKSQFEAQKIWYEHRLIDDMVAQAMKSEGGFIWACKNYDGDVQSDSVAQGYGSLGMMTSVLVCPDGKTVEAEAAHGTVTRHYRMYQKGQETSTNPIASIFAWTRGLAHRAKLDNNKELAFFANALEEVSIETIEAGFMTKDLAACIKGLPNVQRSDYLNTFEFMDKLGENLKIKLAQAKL
GASC1 inh: inhibitors of GASC-1 (KDM4C) histone demethylase, primary screen, biochemical, single concentration HTS. GST-KDM4C 2-372, H3K9me3 peptide, LANCE TR-FRET. inhibition, % at 12.5 µM. hit rate 0.15% among 96,000. AID 720574, 2013;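 active = mean replicate inhibition above about 25%, with at least 55% of replicates also reaching it, limit read from the data, passing the limit was not always enough; inconclusive = only one of those two conditions met; inactive = neither condition met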
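Material: GST-tagged GASC-1 (JMJD2C) catalytic fragment, aa 2-372 / Quantity: enzyme final amount 10 nM / Medium: HEPES buffer, pH 7.5, plus ascorbate / Doses: one test concentration per compound / Incubation: 30 min reaction, 60 min detection, RT / Measured by: LANCE TR-FRET / Read-out: inhibition from TR-FRET ratio decrease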
T cruzi growth-1: T. cruzi intracellular proliferation inhibitors, primary screen, cell-based, beta-gal Tulahuen parasites, NIH3T3 host, luminescence; T. cruzi beta-gal in NIH3T3, GalScreen luminescence, 90 h; inhibition, % at 8.34 µM; hit rate 5.9% among 77,000; AID 624255, 2012;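 active = mean inhibition above about 93%, with at least 55% of replicates each passing it, limit read from the data, passing the limit was not always enough; inconclusive = only one of those two conditions holds; inactive = neither condition holds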
Pf Dd2 growth: P. falciparum Dd2 growth inhibitors, primary screen, SYBR Green fluorescence, single dose replicates | 72 h; hits give low values | activity change, % at 10 µM | hit rate 2.3% among 94,000 | AID 1159554, 2015; in the data active = activity change below about -80%; inconclusive = no clear call, values can overlap the other calls
T cruzi growth-2: T. cruzi intracellular proliferation inhibitors, confirmation, cell-based, NIH3T3 host, beta-gal parasite, luminescence, cherry-pick | shares compounds with T cruzi growth-1 | T. cruzi beta-gal in NIH3T3, GalScreen luminescence, 90 h | inhibition, % at 8.35 µM | hit rate 72% among 5,600;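 active = mean replicate inhibition above about 95% and at least 55% of replicates individually reaching it, limit read from the data; inconclusive = only one of the two criteria is met; inactive = neither criterion is met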
T cruzi growth-3: inhibitors of intracellular T. cruzi replication, confirmation, NIH3T3 host cells, beta-gal parasites, cherry-pick, set 2. shares compounds with T cruzi growth-1. T. cruzi beta-gal in NIH3T3, GalScreen luminescence, 90 h. inhibition, % at 2.09 µM. hit rate 21% among 5,600. AID 651740, 2012;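 active = mean inhibition above about 95%, with at least 55% of replicates also reaching it, limit read from the data; inconclusive = meets just one of the two conditions; inactive = meets neither condition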;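 also: plate controls were neutral control median for no effect and positive control median for full effect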
NIH3T3 tox: cytotoxicity in mouse NIH/3T3 fibroblasts, confirmation, cytotoxicity control for T. cruzi proliferation inhibitor project, cell-based, cherry-pick, single point; shares compounds with T cruzi growth-1; NIH/3T3 viability, CellTiter-Glo ATP luminescence, 90 h; cytotoxicity (signal decrease), % at 8.35 µM; hit rate 14% among 5,600; AID 651742, 2012;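 active = mean signal decrease across replicates above about 35% based on untreated-well scatter, with enough replicates individually passing, limit read from the data; inconclusive = no rule stated though some were filed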;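 also: 0% = median of neutral control wells and 100% = median of positive control wells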
3T3 cytotox 2: NIH/3T3 fibroblast cytotoxicity, confirmation, cytotoxicity control, cell-based, cherry-pick, single point, set 2; hit rate 56% among 5,600; NIH/3T3 viability, CellTiter-Glo ATP luminescence, 90 h; AID 651744, 2012; inhibition, % at 24.9 µM; shares compounds with T cruzi growth-1;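 active = mean loss of cell viability signal at or above a set limit, and enough replicates individually reaching it; inconclusive = meets only the mean limit or only the replicate share; inactive = meets neither condition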;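 also: 0% = median of neutral control wells and 100% = median of positive control wells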
* marks the source's active call; other numbers are inactive results; ! = not active in a repeat. Hits are enriched below; roughly 5.9% of the tested compounds scored in any of these assays.

`C[C@H]1CN([C@@H](C)CO)C(=O)c2c(c3ccccc3n2C)-c2ccccc2CO[C@H]1CN(C)C(=O)Nc1ccc2c(c1)OCO2` gave GASC1 inh -1, T cruzi growth-1 72 and Pf Dd2 growth -63.
For C[C@H](CO)N1C[C@H](C)[C@H](CN(C)Cc2ccc(C(F)(F)F)cc2)OCCCC[C@H](C)Oc2ccc(NS(C)(=O)=O)cc2C1=O the results were IDH1 mut inh -5, GASC1 inh 0, T cruzi growth-1 -59 and Pf Dd2 growth -10.
N#Cc1ccc(-c2ccc3c(c2)[C@H]2[C@H](CCN2C(=O)C2CC2)[C@@H](CO)N3)cc1 was read as GASC1 inh inconclusive, T cruzi growth-1 105*, Pf Dd2 growth 16, T cruzi growth-2 inconclusive, T cruzi growth-3 70, NIH3T3 tox -2 and 3T3 cytotox 2 32*.
`COc1ccc(NC(=O)Nc2ccc3c(c2)C(=O)N([C@@H](C)CO)C[C@H](C)[C@@H](CN(C)Cc2ccc(Cl)c(Cl)c2)OCCCC[C@H](C)O3)cc1` gave IDH1 mut inh 2, GASC1 inh 0, T cruzi growth-1 124*, Pf Dd2 growth -29, T cruzi growth-2 99*, T cruzi growth-3 113*, NIH3T3 tox 16 and 3T3 cytotox 2 21.
`COc1ccc(NC(=O)Nc2ccc3c(c2)C(=O)N([C@H](C)CO)C[C@@H](C)[C@H](CN(C)C(=O)Nc2ccc4c(c2)OCO4)OCCCC[C@@H](C)O3)cc1` gave IDH1 mut inh 0, GASC1 inh 0, T cruzi growth-1 117*, Pf Dd2 growth -42, T cruzi growth-2 111*, T cruzi growth-3 64, NIH3T3 tox 9 and 3T3 cytotox 2 17.
`CC(=O)N(C)C[C@@H]1Oc2cc(C#Cc3ccccn3)ccc2S(=O)(=O)N([C@@H](C)CO)C[C@H]1C` gave IDH1 mut inh -5, GASC1 inh 4, T cruzi growth-1 102*, Pf Dd2 growth 16, T cruzi growth-2 91, T cruzi growth-3 81, NIH3T3 tox -8 and 3T3 cytotox 2 19.
`O=C(NCc1cccnc1)c1cc(-c2cccc(Cl)c2)nc2ccccc12` gave IDH1 mut inh 13.
Screening Cc1c(C(N)=O)sc2ncn(CC(=O)Nc3cc(Cl)ccc3Cl)c(=O)c12 returned IDH1 mut inh 0.
COc1cccc(NC(=O)N(C)C[C@H]2Oc3cc(C#Cc4ccncc4)ccc3S(=O)(=O)N([C@@H](C)CO)C[C@@H]2C)c1 was read as GASC1 inh -2, T cruzi growth-1 70 and Pf Dd2 growth -54.
Screening C[C@@H]1CN([C@@H](C)CO)C(=O)c2cc(NC(=O)c3ccccc3)ccc2O[C@@H](C)CCCCO[C@H]1CN(C)C(=O)c1ccccc1 returned IDH1 mut inh -6, GASC1 inh 7, T cruzi growth-1 inconclusive, Pf Dd2 growth -52, T cruzi growth-2 91, T cruzi growth-3 0, NIH3T3 tox -2 and 3T3 cytotox 2 0.
For OC[C@@H]1[C@@H](c2ccc(C#Cc3ccccc3F)cc2)[C@H]2CN(Cc3cncnc3)CCCCN12 the results were GASC1 inh 1, T cruzi growth-1 92 and Pf Dd2 growth -52.
Screening Cc1nnc(SCC(=O)Nc2ccc(Cl)cc2O)s1 returned IDH1 mut inh 0.
For C[C@H]1CCCCO[C@H](CN(C)S(=O)(=O)c2cccs2)[C@@H](C)CN([C@@H](C)CO)C(=O)c2cc(NC(=O)Nc3ccc(F)cc3)ccc2O1 the results were GASC1 inh -1, T cruzi growth-1 97*, Pf Dd2 growth -73, T cruzi growth-2 104*, T cruzi growth-3 39, NIH3T3 tox 24 and 3T3 cytotox 2 6.
Screening Cc1ccc(S(=O)(=O)Nc2ccc3c(c2)C(=O)N([C@H](C)CO)C[C@H](C)[C@@H](CN(C)C(=O)Nc2ccc(C(F)(F)F)cc2)OCCCC[C@H](C)O3)cc1 returned GASC1 inh 1, T cruzi growth-1 109*, Pf Dd2 growth -50, T cruzi growth-2 105*, T cruzi growth-3 113*, NIH3T3 tox 4 and 3T3 cytotox 2 11.
For C[C@@H]1CN([C@H](C)CO)C(=O)c2cc(/C=C/c3ccccc3)cnc2O[C@@H]1CN(C)Cc1ccccc1 the results were IDH1 mut inh 0, GASC1 inh 0, T cruzi growth-1 84 and Pf Dd2 growth -19.
Screening CCCC#Cc1ccc([C@H]2[C@@H](CO)N3CCCCN(Cc4cccnc4)C[C@H]23)cc1 returned GASC1 inh -1, T cruzi growth-1 inconclusive, Pf Dd2 growth -52, T cruzi growth-2 108*, T cruzi growth-3 92, NIH3T3 tox 29 and 3T3 cytotox 2 102*.
Screening COc1ccc(NC(=O)Nc2ccc3c(c2)[C@H]2C[C@H](CC(=O)NCCc4ccccc4)O[C@@H](CO)[C@H]2O3)cc1 returned IDH1 mut inh 0, GASC1 inh -10, T cruzi growth-1 148*, Pf Dd2 growth -58, T cruzi growth-2 105*, T cruzi growth-3 56, NIH3T3 tox -12 and 3T3 cytotox 2 -3.
`CC(C)C#Cc1ccc2c(c1)O[C@H](CN(C)C(=O)c1cccc(F)c1)[C@@H](C)CN([C@H](C)CO)S2(=O)=O` gave IDH1 mut inh -3, GASC1 inh 0, T cruzi growth-1 inconclusive, Pf Dd2 growth -60, T cruzi growth-2 106*, T cruzi growth-3 71, NIH3T3 tox 13 and 3T3 cytotox 2 inconclusive.
Screening COc1ccc(S(=O)(=O)Nc2ccc3c(c2)C(=O)N([C@H](C)CO)C[C@H](C)[C@@H](CN(C)CC2CCCCC2)OCCCC[C@H](C)O3)cc1 returned IDH1 mut inh -1, GASC1 inh 0, T cruzi growth-1 inconclusive, Pf Dd2 growth -30, T cruzi growth-2 104*, T cruzi growth-3 67, NIH3T3 tox 19 and 3T3 cytotox 2 82*.
Screening N#C[C@@H]1[C@H](c2ccc(C3=CCCC3)cc2)[C@H](CO)N1C(=O)C1CCC1 returned GASC1 inh 0, T cruzi growth-1 103*, Pf Dd2 growth -3, T cruzi growth-2 110*, T cruzi growth-3 31, NIH3T3 tox -8 and 3T3 cytotox 2 2.
